Blank lines part the entries; values can stand above or below the compound they belong to.
Tests used:
[1] = Growth inhibition of human U87MG cells after 4 days by MTT assay; format: functional, cell-based, U-87MG ATCC; conditions: U-87 MG, 96 h
[2] = Half life in rat plasma at 1 uM by LC-MS/MS analysis; format: ADME, cell-free
In short: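 Pooled heparinized rat plasma incubated with 1 μM compound at 37 °C, sampled at 0, 5, 15, 30, 60 and 120 min. Reaction stopped with 5 volumes cold acetonitrile containing internal standard. Remaining compound quantified by LC-MS/MS. Half-life given as mean of two experiments.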

[3] = biological target: Epidermal growth factor receptor (Homo sapiens, UniProt P00533); experiment: Inhibition of EGFR (unknown origin) incubated for 15 mins in presence of [gamma-32P]ATP
Epidermal growth factor receptor, sequence (P00533 whole entry): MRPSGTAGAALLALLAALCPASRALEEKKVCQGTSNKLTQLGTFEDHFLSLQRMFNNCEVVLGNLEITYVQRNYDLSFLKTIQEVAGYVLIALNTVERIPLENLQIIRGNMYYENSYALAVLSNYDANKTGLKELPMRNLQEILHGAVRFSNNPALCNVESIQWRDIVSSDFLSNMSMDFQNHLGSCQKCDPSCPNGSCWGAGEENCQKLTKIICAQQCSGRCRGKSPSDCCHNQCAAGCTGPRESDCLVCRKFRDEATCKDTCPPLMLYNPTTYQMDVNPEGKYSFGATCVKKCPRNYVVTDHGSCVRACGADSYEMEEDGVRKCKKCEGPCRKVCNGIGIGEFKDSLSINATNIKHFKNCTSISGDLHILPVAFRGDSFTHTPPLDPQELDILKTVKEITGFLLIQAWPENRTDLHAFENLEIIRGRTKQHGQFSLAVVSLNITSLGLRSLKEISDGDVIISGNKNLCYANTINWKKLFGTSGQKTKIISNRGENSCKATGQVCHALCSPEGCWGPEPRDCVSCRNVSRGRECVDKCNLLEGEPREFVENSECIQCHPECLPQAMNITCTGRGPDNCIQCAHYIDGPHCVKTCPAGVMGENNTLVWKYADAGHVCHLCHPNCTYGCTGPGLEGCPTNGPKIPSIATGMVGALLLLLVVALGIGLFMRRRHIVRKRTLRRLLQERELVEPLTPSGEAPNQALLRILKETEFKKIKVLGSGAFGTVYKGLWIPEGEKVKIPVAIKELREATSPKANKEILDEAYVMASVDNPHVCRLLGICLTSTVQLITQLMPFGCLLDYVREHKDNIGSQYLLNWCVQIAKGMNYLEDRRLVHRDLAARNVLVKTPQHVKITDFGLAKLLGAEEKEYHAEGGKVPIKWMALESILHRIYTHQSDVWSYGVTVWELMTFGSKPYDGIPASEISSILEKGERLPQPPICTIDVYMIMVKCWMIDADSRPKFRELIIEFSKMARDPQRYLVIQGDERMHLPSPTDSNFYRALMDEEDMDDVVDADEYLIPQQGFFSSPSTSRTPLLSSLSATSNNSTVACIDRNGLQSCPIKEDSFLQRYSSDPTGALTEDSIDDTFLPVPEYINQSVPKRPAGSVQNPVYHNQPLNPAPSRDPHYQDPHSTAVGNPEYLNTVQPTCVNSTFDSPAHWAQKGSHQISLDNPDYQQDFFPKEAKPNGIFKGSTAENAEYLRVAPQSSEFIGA
In short: (§1)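 Purified recombinant kinase assayed with 100 μM ATP. Values averaged from at least two independent determinations.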

[4] = biological target: Casein kinase II (Homo sapiens, UniProt P19784+P67870+P68400); experiment: (§2) Inhibition of CK2 (unknown origin) using RRRDDDSDDD-NH2 as susbtrate incubated for 15 mins in presence of [gamma-32P]ATP; format: protein-complex assay
Casein kinase II (Homo sapiens, UniProt P19784+P67870+P68400), sequence (P67870 whole entry): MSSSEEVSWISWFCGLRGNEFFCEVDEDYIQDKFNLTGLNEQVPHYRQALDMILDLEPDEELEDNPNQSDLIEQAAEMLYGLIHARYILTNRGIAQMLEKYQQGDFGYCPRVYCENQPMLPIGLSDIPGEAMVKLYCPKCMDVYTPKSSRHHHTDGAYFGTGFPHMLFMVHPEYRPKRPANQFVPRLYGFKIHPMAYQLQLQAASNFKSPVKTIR
Casein kinase II (Homo sapiens, UniProt P19784+P67870+P68400), sequence (P68400 whole entry): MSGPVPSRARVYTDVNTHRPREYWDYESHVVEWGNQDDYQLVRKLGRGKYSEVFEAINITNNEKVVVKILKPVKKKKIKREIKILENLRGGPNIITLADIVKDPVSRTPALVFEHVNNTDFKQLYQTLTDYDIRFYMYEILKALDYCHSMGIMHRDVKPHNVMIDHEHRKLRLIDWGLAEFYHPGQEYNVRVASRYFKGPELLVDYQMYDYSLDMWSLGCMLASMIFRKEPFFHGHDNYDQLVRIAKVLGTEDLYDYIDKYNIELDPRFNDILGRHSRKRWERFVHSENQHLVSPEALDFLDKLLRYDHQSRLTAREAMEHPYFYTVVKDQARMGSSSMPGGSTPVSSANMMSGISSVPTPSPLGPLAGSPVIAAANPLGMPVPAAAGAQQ
Casein kinase II (Homo sapiens, UniProt P19784+P67870+P68400), sequence (P19784 whole entry): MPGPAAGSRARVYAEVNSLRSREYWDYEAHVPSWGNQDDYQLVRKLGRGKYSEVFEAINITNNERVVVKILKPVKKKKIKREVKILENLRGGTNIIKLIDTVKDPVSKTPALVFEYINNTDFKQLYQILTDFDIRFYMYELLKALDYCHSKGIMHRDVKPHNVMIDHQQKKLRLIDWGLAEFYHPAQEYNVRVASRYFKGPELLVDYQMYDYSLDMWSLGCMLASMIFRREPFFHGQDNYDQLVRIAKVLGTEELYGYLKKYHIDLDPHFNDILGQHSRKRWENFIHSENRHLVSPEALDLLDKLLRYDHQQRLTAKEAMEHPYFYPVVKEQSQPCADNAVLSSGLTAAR

[5] = biological target: Dual specificity tyrosine-phosphorylation-regulated kinase 1B (Homo sapiens, UniProt Q9Y463); experiment: Inhibition of full length recombinant human GST-tagged DYRK1B expressed in insect cells using KKISGRLSPIMTEQ-NH2 as substrate incubated for 15 mins in presence of [gamma-32P]ATP
Dual specificity tyrosine-phosphorylation-regulated kinase 1B, sequence (Q9Y463 whole entry, the tested form may be a part): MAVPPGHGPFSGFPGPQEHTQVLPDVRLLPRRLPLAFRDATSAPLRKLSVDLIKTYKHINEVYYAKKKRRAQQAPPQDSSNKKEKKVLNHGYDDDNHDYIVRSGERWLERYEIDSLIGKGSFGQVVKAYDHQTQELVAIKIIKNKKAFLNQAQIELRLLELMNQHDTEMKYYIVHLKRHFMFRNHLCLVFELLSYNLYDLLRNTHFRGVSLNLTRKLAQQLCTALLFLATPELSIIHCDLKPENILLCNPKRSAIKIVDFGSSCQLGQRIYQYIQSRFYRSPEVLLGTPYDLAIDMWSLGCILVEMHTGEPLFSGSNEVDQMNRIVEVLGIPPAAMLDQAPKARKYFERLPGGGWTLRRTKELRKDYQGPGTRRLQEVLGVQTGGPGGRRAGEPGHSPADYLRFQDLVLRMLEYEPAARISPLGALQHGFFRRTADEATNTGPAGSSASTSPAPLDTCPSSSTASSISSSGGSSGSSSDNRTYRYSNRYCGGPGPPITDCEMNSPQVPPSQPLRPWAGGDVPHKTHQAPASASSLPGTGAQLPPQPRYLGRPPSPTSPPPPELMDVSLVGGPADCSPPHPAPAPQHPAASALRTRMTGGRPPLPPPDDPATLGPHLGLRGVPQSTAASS

[6] = biological target: T1, Dual specificity tyrosine-phosphorylation-regulated kinase 1A (Homo sapiens, UniProt Q13627); experiment: Inhibition of recombinant human N-terminal His6-tagged DYRK1A catalytic domain expressed in Escherichia coli BL21(DE3) cells using KKISGRLSPIMTEQ-NH2 as substrate incubated for 15 mins in presence of [gamma-32P]ATP
[7] = biological target: T2, Dual specificity tyrosine-phosphorylation-regulated kinase 2 (Homo sapiens, UniProt Q92630); experiment: Inhibition of recombinant human N-terminal GST-tagged DYRK2 expressed in Escherichia coli BL21(DE3) cells using KKISGRLSPIMTEQ-NH2 as substrate incubated for 15 mins in presence of [gamma-32P]ATP
T2 sequence (Q92630 whole entry): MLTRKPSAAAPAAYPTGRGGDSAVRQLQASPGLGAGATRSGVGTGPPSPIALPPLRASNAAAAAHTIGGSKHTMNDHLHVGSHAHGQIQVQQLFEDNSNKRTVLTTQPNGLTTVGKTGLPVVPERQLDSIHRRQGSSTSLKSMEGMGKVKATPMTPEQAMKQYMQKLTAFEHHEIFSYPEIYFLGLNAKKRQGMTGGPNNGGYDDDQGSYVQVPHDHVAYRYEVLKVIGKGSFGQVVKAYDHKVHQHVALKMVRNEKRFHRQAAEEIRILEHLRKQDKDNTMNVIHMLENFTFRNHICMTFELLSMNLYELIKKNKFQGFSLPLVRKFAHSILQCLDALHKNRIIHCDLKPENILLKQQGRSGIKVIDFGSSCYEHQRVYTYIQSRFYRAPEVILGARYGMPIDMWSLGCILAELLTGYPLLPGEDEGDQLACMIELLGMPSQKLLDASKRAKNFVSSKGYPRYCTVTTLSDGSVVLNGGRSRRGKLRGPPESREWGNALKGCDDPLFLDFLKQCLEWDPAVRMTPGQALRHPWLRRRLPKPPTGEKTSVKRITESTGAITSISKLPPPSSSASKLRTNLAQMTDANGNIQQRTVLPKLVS
In short: (§3)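 Purified recombinant kinase with 100 µM ATP. IC50 values are averages of at least two independent determinations.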

[8] = biological target: Dual specificity protein kinase CLK1 (Homo sapiens, UniProt P49759); experiment: Inhibition of recombinant human GST-tagged CLK1 catalytic domain (129 to 484 residues) expressed in Escherichia coli using GRSRSRSRSRSRSRSR as substrate incubated for 15 mins in presence of [gamma-32P]ATP; in short: as §3
Dual specificity protein kinase CLK1, sequence (P49759 whole entry, the tested form may be a part): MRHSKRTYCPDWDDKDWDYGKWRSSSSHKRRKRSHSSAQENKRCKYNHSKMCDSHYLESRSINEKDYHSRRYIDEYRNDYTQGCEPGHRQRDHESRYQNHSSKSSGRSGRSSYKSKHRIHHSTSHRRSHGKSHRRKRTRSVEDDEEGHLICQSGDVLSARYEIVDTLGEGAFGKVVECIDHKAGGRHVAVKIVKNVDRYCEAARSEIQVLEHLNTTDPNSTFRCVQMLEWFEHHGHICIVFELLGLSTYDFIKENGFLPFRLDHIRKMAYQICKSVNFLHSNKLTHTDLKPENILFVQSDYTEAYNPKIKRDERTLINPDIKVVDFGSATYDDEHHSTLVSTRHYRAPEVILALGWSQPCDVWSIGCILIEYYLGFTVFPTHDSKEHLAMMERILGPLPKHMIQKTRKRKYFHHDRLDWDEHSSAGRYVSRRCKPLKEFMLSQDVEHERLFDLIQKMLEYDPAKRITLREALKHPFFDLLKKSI

[9] = biological target: Protein kinase C beta type (Homo sapiens, UniProt P05771); experiment: Inhibition of PKCbeta (unknown origin) incubated for 15 mins in presence of [gamma-32P]ATP; in short: as §1
Protein kinase C beta type, sequence (P05771 whole entry): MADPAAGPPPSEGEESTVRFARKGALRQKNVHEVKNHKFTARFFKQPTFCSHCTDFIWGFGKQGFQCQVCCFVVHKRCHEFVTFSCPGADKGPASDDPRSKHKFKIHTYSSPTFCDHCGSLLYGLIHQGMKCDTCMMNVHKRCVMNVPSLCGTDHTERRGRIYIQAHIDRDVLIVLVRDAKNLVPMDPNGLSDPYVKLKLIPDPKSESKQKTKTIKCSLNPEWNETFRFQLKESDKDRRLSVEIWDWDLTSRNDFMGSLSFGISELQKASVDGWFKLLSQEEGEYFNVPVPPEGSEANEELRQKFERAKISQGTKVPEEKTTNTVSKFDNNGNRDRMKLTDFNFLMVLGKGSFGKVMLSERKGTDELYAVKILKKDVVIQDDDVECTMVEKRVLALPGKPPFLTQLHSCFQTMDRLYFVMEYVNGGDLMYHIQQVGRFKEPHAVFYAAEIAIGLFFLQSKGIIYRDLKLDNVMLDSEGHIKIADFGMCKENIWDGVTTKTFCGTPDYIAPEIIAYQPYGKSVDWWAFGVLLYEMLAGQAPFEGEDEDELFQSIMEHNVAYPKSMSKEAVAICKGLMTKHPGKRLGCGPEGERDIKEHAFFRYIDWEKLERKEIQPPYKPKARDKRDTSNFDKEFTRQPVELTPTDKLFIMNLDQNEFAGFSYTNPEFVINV

[10] = biological target: T1, Dual specificity tyrosine-phosphorylation-regulated kinase 1A; experiment: Inhibition of tetracycline-inducible EGFP-DYRK1A (unknown origin) expressed in HEK293 cells coexpressing full length human EGFP-tau protein assessed as reduction in tau-Thr212 phosphorylation incubated overnight by immunoblotting assay
[11] = Dissociation constant, pKa of compound; format: physicochemical
[12] = biological target: Casein kinase II (Homo sapiens, UniProt P67870+P68400+P19784); experiment: as §2; format: protein-complex assay
Casein kinase II (Homo sapiens, UniProt P67870+P68400+P19784), sequence (P67870 whole entry): as the sequence (P67870 whole entry) above
Casein kinase II (Homo sapiens, UniProt P67870+P68400+P19784), sequence (P68400 whole entry): as the sequence (P68400 whole entry) above
Casein kinase II (Homo sapiens, UniProt P67870+P68400+P19784), sequence (P19784 whole entry): as the sequence (P19784 whole entry) above

[13] = system: Plasma; experiment: Metabolic stability in rat plasma assessed as drug degradation at 1 uM after 120 mins by LC-MS/MS analysis; format: ADME, cell-free; conditions: 2 h
In short: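 Compound (1 µM) in pooled heparinised rat plasma at 37 °C, sampled at 0, 5, 15, 30, 60 and 120 min. Reaction stopped with 5 volumes of cold acetonitrile containing internal standard. Remaining compound was measured by LC-MS/MS; means of two experiments.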

Structure (SMILES): COc1ccc2c(c1)[nH]c1c(C)nccc12 [HARMINE]
IC50 [1]: 7200 nM

Structure (SMILES): COc1ccc([C@@H]2Sc3ccccc3N(CCN(C)C)C(=O)[C@@H]2OC(C)=O)cc1 [DILTIAZEM]
half-life at 1 µM [2]: 2.08 h

Structure (SMILES): COc1ccc(/C=C2\NC(=O)SC2=O)cc1
IC50 [3]: Not Active | IC50 [4]: 170 nM | IC50 [5]: 5200 nM | IC50 [6]: 1300 nM | IC50 ([7]; read-out: IC50): 9200 nM | IC50 [8]: 3600 nM | IC50 [9]: Not Active

Structure (SMILES): COc1ccc(/C=C2\CC(C)OC2=O)cc1 (stereo not drawn)
IC50 [4]: > 10000 nM | IC50 [5]: 10500 nM | IC50 [6]: 1200 nM | IC50 [7]: Not Active | IC50 [8]: 4370 nM | IC50 [9]: Not Active

Structure (SMILES): CCOC(=O)[C@H](Cc1ccccc1)NC(C)=O
half-life at 1 µM [2]: < 0.0833 h

Structure (SMILES): COc1ccc(/C=C2\CCOC2=O)cc1
IC50 [3]: Not Active | IC50 [12]: Not Active | IC50 [5]: 3800 nM | IC50 [6]: 1810 nM | IC50 ([7]; read-out: IC50): > 10000 nM | IC50 [8]: > 10000 nM | IC50 [9]: Not Active

Structure (SMILES): COc1ccc(/C=C2\NC(=O)NC2=O)cc1
pKa [11]: 8.9 | IC50 [12]: Not Active | IC50 [5]: > 10000 nM | IC50 [6]: 6400 nM | IC50 [7]: Not Active | IC50 [8]: 10000 nM | IC50 [9]: Not Active

Structure (SMILES): COc1ccc(/C=C2\CC(=O)NC2=O)cc1
IC50 [6]: > 10000 nM

More lines, in order of falling IC50 [6], values ahead:

IC50 [3]: Not Active | IC50 [4]: > 10000 nM | IC50 [5]: 5800 nM | IC50 [6]: 1100 nM | IC50 ([7]; read-out: IC50): > 10000 nM | IC50 [8]: 7520 nM | IC50 [9]: Not Active
Structure (SMILES): COc1ccc(/C=C2\CCCOC2=O)cc1

IC50 ([3]; read-out: IC50): > 10000 nM | IC50 [4]: > 10000 nM | IC50 [5]: 1680 nM | IC50 [6]: 1080 nM | IC50 ([7]; read-out: IC50): > 10000 nM | IC50 [8]: 170 nM | IC50 [9]: Not Active
Structure (SMILES): CC1C/C(=C\c2ccc3ncsc3c2)C(=O)O1 (stereo not drawn)

IC50 ([3]; read-out: IC50): > 10000 nM | IC50 [4]: > 10000 nM | half-life at 1 µM [2]: > 2 h | IC50 [5]: 2170 nM | IC50 [6]: 960 nM | IC50 ([7]; read-out: IC50): 820 nM | IC50 [8]: > 10000 nM | Stability [13]: Stable | IC50 [9]: Not Active
Structure (SMILES): O=C1OCC/C1=C\c1ccc2c(c1)CCO2

IC50 ([3]; read-out: IC50): > 10000 nM | IC50 [4]: > 10000 nM | IC50 [5]: 6700 nM | IC50 [6]: 930 nM | IC50 ([7]; read-out: IC50): > 10000 nM | IC50 [8]: 3900 nM | IC50 [9]: Not Active
Structure (SMILES): O=C1OCC/C1=C\c1ccc2c(c1)CCCO2

IC50 ([3]; read-out: IC50): > 10000 nM | IC50 [4]: > 10000 nM | IC50 [5]: 4290 nM | IC50 [6]: 880 nM | IC50 ([7]; read-out: IC50): 2040 nM | IC50 [8]: > 10000 nM | IC50 [9]: Not Active
Structure (SMILES): O=C1OCC/C1=C\c1ccc2c(c1)OCCO2

IC50 ([3]; read-out: IC50): > 10000 nM | IC50 [4]: 2400 nM | IC50 [5]: 900 nM | IC50 [6]: 700 nM | IC50 ([7]; read-out: IC50): 1500 nM | IC50 [8]: 20 nM | IC50 ([9]; read-out: IC50): > 10000 nM
Structure (SMILES): O=C1NC(=S)N/C1=C\c1ccc2ncsc2c1

IC50 ([3]; read-out: IC50): > 10000 nM | IC50 [4]: > 10000 nM | IC50 [5]: 2630 nM | IC50 [6]: 600 nM | IC50 ([7]; read-out: IC50): 990 nM | IC50 [8]: > 10000 nM | IC50 [9]: Not Active
Structure (SMILES): O=C1OCC/C1=C\c1ccc2c(c1)OCO2

IC50 [3]: Not Active | pKa [11]: 5.8 | IC50 [4]: 220 nM | IC50 [5]: 1500 nM | IC50 [6]: 250 nM | IC50 ([7]; read-out: IC50): > 10000 nM | IC50 [8]: 5700 nM | IC50 [9]: Not Active
Structure (SMILES): COc1ccc(/C=C2/SC(=S)NC2=O)cc1
IC50 [1]: 9500 nM

IC50 ([3]; read-out: IC50): > 10000 nM | IC50 [4]: 100 nM | IC50 [5]: 300 nM | IC50 [6]: 100 nM | IC50 ([7]; read-out: IC50): 1000 nM | IC50 [8]: 500 nM | IC50 ([9]; read-out: IC50): > 10000 nM
Structure (SMILES): O=C1NC(=S)S/C1=C\c1ccc2c(c1)CCO2
IC50 [1]: 5600 nM

IC50 ([3]; read-out: IC50): > 10000 nM | IC50 [10]: 1600 nM | IC50 [4]: 20 nM | IC50 [5]: 80 nM | IC50 [6]: 30 nM | IC50 ([7]; read-out: IC50): 100 nM | IC50 [8]: 70 nM | IC50 [9]: Not Active
Structure (SMILES): O=C1NC(=O)/C(=C/c2ccc3nccnc3c2)S1
IC50 [1]: 320 nM

Source: ChEMBL document CHEMBL3774321, “Systematic diversification of benzylidene heterocycles yields novel inhibitor scaffolds selective for Dyrk1A, Clk1 and CK2” (Eur J Med Chem, 2016)
